≈ marks a conversion by molar mass, not a printed value.
Key:
[1] = test system: Mycobacterium tuberculosis; assay: Antimycobacterial activity against Mycobacterium tuberculosis H37RvMA ATCC 27294 cultured in non protein-based Middlebrook 7H9 medium supplemented with glucose-casitone-tyloxapol assessed as inhibition of bacterial growth incubated for 7 days in by alamar blue staining based assay; type: functional; details: H37RvMA ATCC 27294, 168 h
Procedure, shortened: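 Medium is 7H9 with 0.03% Casitone, 0.4% glucose and 0.05% Tyloxapol. H37RvMa is grown to OD600 0.6–0.7 and diluted 1:500. Duplicate two-fold dilutions over 10 wells come from 10 mM DMSO stocks. Incubation at 37 °C, 5% CO2. AlamarBlue added on day 7. The MIC90 is the lowest concentration with no visible growth on day 8, or is read by fluorescence.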

CHO-K1 = assay: Cytotoxicity against CHOK1 cells assessed as reduction in cell viability incubated for 48 hrs by MTT assay; type: cell-based; details: Cricetulus griseus, CHO-K1, 48 h
Procedure, shortened: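 CHO-K1 cells seeded at 10^5 cells/well 24 h before exposure, medium then replaced with fresh medium containing compound; 48 h at 37 °C, 5% CO2, MTT added at 44 h for 4 h, formazan dissolved in DMSO, OD read at 540 nm. Triplicates; DMSO stocks 2 mg/mL, poorly soluble samples as suspensions; emetine reference; IC50 from non-linear dose-response fit.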

[2] = test system: Mycobacterium tuberculosis; assay: Antimycobacterial activity against Mycobacterium tuberculosis H37RvMA ATCC 27294 cultured in protein-based Middlebrook 7H9 medium supplemented with glucose, albumin-dextrose-catalase and Tween 80 assessed as inhibition of bacterial growth incubated for 7 days in by alamar blue staining based assay; type: functional; details: H37RvMA ATCC 27294, 168 h
Procedure, shortened: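 Broth microdilution MIC90 assay against H37RvMa (ATCC 27294). Culture grown to OD600 0.6–0.7, diluted 1:500. Compounds come from 10 mM DMSO stocks and are run as duplicate two-fold dilutions over 10 wells. Plates incubated at 37 °C, 5% CO2, humidified. AlamarBlue added on day 7 and incubated 24 h more, then read on day 8, visually (blue = no growth) or by fluorescence (excitation 540 nm).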

SMILES: CC(=O)O[C@H]1C[C@@]2(C)[C@@H](C[C@@H](O)[C@H]3[C@@]4(C)CC[C@@H](O)[C@@H](C)[C@@H]4CC[C@@]32C)/C1=C(\CCC=C(C)C)C(=O)NC(C)c1ccc(Cl)c(Cl)c1 (mixture of isomers)
- MIC90 [1]: 7.2 µM
- IC50 (CHO-K1): > 50 µM
- MIC90 [2]: 32.3 µM

SMILES: CC(=O)O[C@H]1C[C@@]2(C)[C@@H](C[C@@H](O)[C@H]3[C@@]4(C)CC[C@@H](O)[C@@H](C)[C@@H]4CC[C@@]32C)/C1=C(\CCC=C(C)C)C(=O)N[C@H](C)c1ccccc1
- MIC90 [1]: 11 µM (≈ 6.82 µg/mL)
- IC50 (CHO-K1): 47.6 µM
- MIC90 [2]: > 125 µM

SMILES: COc1ccc(NC(=O)/C(CCC=C(C)C)=C2\[C@@H](OC(C)=O)C[C@@]3(C)[C@H]2C[C@@H](O)[C@H]2[C@@]4(C)CC[C@@H](O)[C@@H](C)[C@@H]4CC[C@@]23C)cc1
- MIC90 [1]: > 125 µM
- IC50 (CHO-K1): 47.1 µM
- MIC90 [2]: > 125 µM

SMILES: CC(=O)O[C@H]1C[C@@]2(C)[C@@H](C[C@@H](O)[C@H]3[C@@]4(C)CC[C@@H](O)[C@@H](C)[C@@H]4CC[C@@]32C)/C1=C(\CCC=C(C)C)C(=O)N[C@H](C)c1ccc(F)cc1
- MIC90 [1]: > 125 µM
- IC50 (CHO-K1): 8.24 µM
- MIC90 [2]: > 125 µM

SMILES: CC(=O)O[C@H]1C[C@@]2(C)[C@@H](C[C@@H](O)[C@H]3[C@@]4(C)CC[C@@H](O)[C@@H](C)[C@@H]4CC[C@@]32C)/C1=C(\CCC=C(C)C)C(=O)NC(C)c1cccnc1 (mixture of isomers)
- MIC90 [1]: 17.9 µM
- IC50 (CHO-K1): > 50 µM
- MIC90 [2]: > 125 µM

SMILES: CC(=O)O[C@H]1C[C@@]2(C)[C@@H](C[C@@H](O)[C@H]3[C@@]4(C)CC[C@@H](O)[C@@H](C)[C@@H]4CC[C@@]32C)/C1=C(\CCC=C(C)C)C(=O)N[C@@H](C)c1ccc(F)cc1
- MIC90 [1]: 7.59 µM (≈ 4.84 µg/mL)
- IC50 (CHO-K1): 47.4 µM
- MIC90 [2]: > 125 µM

SMILES: CC(=O)O[C@H]1C[C@@]2(C)[C@@H](C[C@@H](O)[C@H]3[C@@]4(C)CC[C@@H](O)[C@@H](C)[C@@H]4CC[C@@]32C)/C1=C(\CCC=C(C)C)C(=O)NCc1ccc(F)cc1
- MIC90 [1]: > 125 µM
- IC50 (CHO-K1): 40.2 µM
- MIC90 [2]: 125 µM (≈ 78 µg/mL)

SMILES: CC(=O)O[C@H]1C[C@@]2(C)[C@@H](C[C@@H](O)[C@H]3[C@@]4(C)CC[C@@H](O)[C@@H](C)[C@@H]4CC[C@@]32C)/C1=C(\CCC=C(C)C)C(=O)NCc1ccc(C)cc1
- MIC90 [1]: > 125 µM
- IC50 (CHO-K1): > 50 µM
- MIC90 [2]: 125 µM (≈ 77.5 µg/mL)

SMILES: CC(=O)O[C@H]1C[C@@]2(C)[C@@H](C[C@@H](O)[C@H]3[C@@]4(C)CC[C@@H](O)[C@@H](C)[C@@H]4CC[C@@]32C)/C1=C(\CCC=C(C)C)C(=O)Nc1ccc(C)cc1
- MIC90 [1]: > 125 µM
- IC50 (CHO-K1): > 50 µM
- MIC90 [2]: 125 µM (≈ 75.7 µg/mL)

SMILES: CC(=O)O[C@H]1C[C@@]2(C)[C@@H](C[C@@H](O)[C@H]3[C@@]4(C)CC[C@@H](O)[C@@H](C)[C@@H]4CC[C@@]32C)/C1=C(\CCC=C(C)C)C(=O)N[C@H](C)c1ccccc1Cl
- MIC90 [1]: 10.1 µM (≈ 6.61 µg/mL)
- IC50 (CHO-K1): 18.2 µM
- MIC90 [2]: > 125 µM

SMILES: CC(=O)O[C@H]1C[C@@]2(C)[C@@H](C[C@@H](O)[C@H]3[C@@]4(C)CC[C@@H](O)[C@@H](C)[C@@H]4CC[C@@]32C)/C1=C(\CCC=C(C)C)C(=O)NCc1ccc(S(N)(=O)=O)cc1
- MIC90 [1]: 2.71 µM (≈ 1.86 µg/mL)
- IC50 (CHO-K1): 30.2 µM
- MIC90 [2]: 62.3 µM (≈ 42.7 µg/mL)

SMILES: CC(=O)O[C@H]1C[C@@]2(C)[C@@H](C[C@@H](O)[C@H]3[C@@]4(C)CC[C@@H](O)[C@@H](C)[C@@H]4CC[C@@]32C)/C1=C(\CCC=C(C)C)C(=O)NC(C)c1ccc(F)cc1 (mixture of isomers)
- MIC90 [1]: 19.8 µM
- IC50 (CHO-K1): 45.3 µM
- MIC90 [2]: > 125 µM

SMILES: CO[C@H]1/C=C/O[C@@]2(C)Oc3c(C)c(O)c4c(O)c(c(/C=N/N5CCN(C)CC5)c(O)c4c3C2=O)NC(=O)/C(C)=C\C=C\[C@H](C)[C@H](O)[C@@H](C)[C@@H](O)[C@@H](C)[C@H](OC(C)=O)[C@@H]1C [RIFAMPIN]
- MIC90 [1]: 0.02 µM (≈ 0.0165 µg/mL)
- MIC90 [2]: 0.009 µM (≈ 0.00741 µg/mL)

SMILES: CC(=O)O[C@H]1C[C@@]2(C)[C@@H](C[C@@H](O)[C@H]3[C@@]4(C)CC[C@@H](O)[C@@H](C)[C@@H]4CC[C@@]32C)/C1=C(\CCC=C(C)C)C(=O)N[C@@H](C)c1ccccc1
- MIC90 [1]: 8.9 µM (≈ 5.52 µg/mL)
- IC50 (CHO-K1): 46 µM
- MIC90 [2]: > 125 µM

SMILES: CC(=O)O[C@H]1C[C@@]2(C)[C@@H](C[C@@H](O)[C@H]3[C@@]4(C)CC[C@@H](O)[C@@H](C)[C@@H]4CC[C@@]32C)/C1=C(\CCC=C(C)C)C(=O)N[C@@H](C(N)=O)c1ccccc1
- MIC90 [1]: 9.1 µM (≈ 5.9 µg/mL)
- IC50 (CHO-K1): > 50 µM
- MIC90 [2]: 15.7 µM (≈ 10.2 µg/mL)
